Values belong to the compound of their own block, whether it stands above or below them. Calls of active or inactive are those of the source. The rule behind the calls is not given here.
Key:
[1] = molecular target: Metabotropic glutamate receptor 5 (Homo sapiens) (UniProt P41594); experiment: Agonist activity at human mGluR5a assessed as effect on cAMP production in RGT cells upto 100 uM; format: functional, cell-based
Method in brief: (§1)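 Compounds were tested at concentrations up to 100 µM for agonist or antagonist effects. Assays used RGT cells, which are AV12-664 cells coexpressing GLAST and recombinant human mGlu1a, mGlu5a, mGlu4a or mGlu7a.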

[2] = molecular target: Metabotropic glutamate receptor 7 (Homo sapiens) (UniProt Q14831); experiment: Antagonist activity against human mGluR7a assessed as effect on cAMP production in RGT cells upto 100 uM; format: functional, cell-based; method in brief: as §1
[3] = molecular target: Metabotropic glutamate receptor 7 (Homo sapiens) (UniProt Q14831); experiment: Agonist activity at human mGluR7a assessed as effect on cAMP production in RGT cells upto 100 uM; format: functional, cell-based; method in brief: as §1
[4] = molecular target: Metabotropic glutamate receptor 5 (Homo sapiens) (UniProt P41594); experiment: Antagonist activity against human mGluR5a assessed as effect on cAMP production in RGT cells upto 100 uM; format: functional, cell-based; method in brief: as §1
[5] = molecular target: Metabotropic glutamate receptor 4 (Homo sapiens) (UniProt Q14833); experiment: Antagonist activity against human mGluR4a assessed as effect on cAMP production in RGT cells upto 100 uM; format: functional, cell-based; method in brief: as §1
[6] = molecular target: Metabotropic glutamate receptor 4 (Homo sapiens) (UniProt Q14833); experiment: Agonist activity at human mGluR4a assessed as effect on cAMP production in RGT cells upto 100 uM; format: functional, cell-based; method in brief: as §1
[7] = molecular target: Metabotropic glutamate receptor 1 (Homo sapiens) (UniProt Q13255); experiment: Antagonist activity against human mGluR1a assessed as effect on cAMP production in RGT cells upto 100 uM; format: functional, cell-based; method in brief: as §1
[8] = molecular target: Metabotropic glutamate receptor 1 (Homo sapiens) (UniProt Q13255); experiment: Agonist activity at human mGluR1a assessed as effect on cAMP production in RGT cells upto 100 uM; format: functional, cell-based; method in brief: as §1
Rattus norvegicus [9] = experiment: Reduction of PCP-induced ambulations in Sprague-Dawley rat at 10 mg/kg, po; format: functional; set-up: scale not given: the % may be the effect or the level left
Method in brief: (§2)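 Male Sprague-Dawley rats (225-274 g) fasted 12-18 h and habituated 30 min to the test cage. Test drug or vehicle was given orally 2 h before PCP (5 mg/kg s.c.) or 0.9% NaCl. Horizontal photobeam breaks were counted over 60 min, n=8-13 per group.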

Rattus norvegicus [10] = experiment: Plasma concentration in Fischer 344 rat at 10 mg/kg, po after 6 hrs; format: ADME, organism-based; set-up: dose 10 mg/kg, route oral; conditions: in vivo
Method in brief: (§3)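 Plasma levels in fasted male Fischer 344 rats after a 10 mg/kg oral dose in pH 7 water (NaOH), quantified by positive-ion electrospray LC/MS/MS. Main protocol sampled at 0.08/0.25–24 h, n=3 rats per time point. A variant oral-only arm used n=6 rats with samples at 0.5, 1, 2, 3, 4 and 6 h.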

[11] = Tmax in Fischer 344 rat at 10 mg/kg, iv; format: ADME, organism-based; set-up: dose 10 mg/kg, route intravenous; conditions: in vivo
Method in brief: (§4)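 Male Fischer 344 rats fasted overnight, food returned 4 h post dose, water ad libitum. Doses were in water brought to pH 7 with NaOH, given i.v. (2.5 or 10 mg/kg) or p.o. (10 mg/kg). Nine rats per dose group, three per time point, with blood taken over 0.08–24 h. Plasma measured by LC/MS/MS.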

Rattus norvegicus [12] = experiment: Plasma concentration in Fischer 344 rat at 10 mg/kg, po after 0.5 hrs; format: ADME, organism-based; set-up: dose 10 mg/kg, route oral; conditions: in vivo; method in brief: as §3
Rattus norvegicus [13] = experiment: Reduction of PCP-induced ambulations in Sprague-Dawley rat at 3 mg/kg, po; format: functional; set-up: scale not given: the % may be the effect or the level left; method in brief: as §2
[14] = molecular target: Metabotropic glutamate receptor 2 (Homo sapiens, UniProt Q14416); experiment: Agonist activity at human mGluR2 assessed as effect on cAMP production in RGT cells; format: functional, cell-based
Method in brief: (§5)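 cAMP second-messenger responses measured in RGT cells. These are non-neuronal AV12-664 cells coexpressing the glutamate transporter GLAST, to minimize glutamate activity, plus the recombinant human receptor (mGlu2, mGlu3 or mGlu8). Agonist EC50 determined.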

[15] = molecular target: T1, Metabotropic glutamate receptor 3 (Homo sapiens, UniProt Q14832); experiment: Agonist activity at human mGluR3 assessed as effect on cAMP production in RGT cells; format: functional, cell-based; method in brief: as §5
Rattus norvegicus [16] = experiment: Plasma concentration in Fischer 344 rat at 10 mg/kg, po after 2 hrs; format: ADME, organism-based; set-up: dose 10 mg/kg, route oral; conditions: in vivo; method in brief: as §3
[17] = Plasma concentration in Fischer 344 rat at 10 mg/kg, po after 8 hrs; format: ADME, organism-based; set-up: dose 10 mg/kg, route oral; method in brief: as §3
Rattus norvegicus [18] = experiment: Plasma concentration in Fischer 344 rat at 10 mg/kg, po after 3 hrs; format: ADME, organism-based; set-up: dose 10 mg/kg, route oral; conditions: in vivo; method in brief: as §3
Rattus norvegicus [19] = experiment: AUC (0-24h) in Fischer 344 rat at 10 mg/kg, po; format: ADME, organism-based, Plasma; set-up: time < 24 hr, dose 10 mg/kg, route oral; conditions: rat, in vivo, 24 h; method in brief: as §4
Rattus norvegicus [20] = experiment: Cmax in Fischer 344 rat at 10 mg/kg, po; format: ADME, organism-based; set-up: dose 10 mg/kg, route oral; conditions: in vivo; method in brief: as §4
[21] = molecular target: Metabotropic glutamate receptor 8 (Homo sapiens, UniProt O00222); experiment: Agonist activity at human mGluR8 assessed as effect on cAMP production in RGT cells; format: functional, cell-based; method in brief: as §5
[22] = Plasma concentration in Fischer 344 rat at 10 mg/kg, po after 16 hrs; format: ADME, organism-based; set-up: dose 10 mg/kg, route oral; method in brief: as §3
Rattus norvegicus [23] = experiment: Cmax in Fischer 344 rat at 10 mg/kg, iv; format: ADME, organism-based; set-up: dose 10 mg/kg, route intravenous; conditions: in vivo; method in brief: as §4
Rattus norvegicus [24] = experiment: Plasma concentration in Fischer 344 rat at 10 mg/kg, po after 1 hrs; format: ADME, organism-based; set-up: dose 10 mg/kg, route oral; conditions: in vivo; method in brief: as §3
[25] = molecular target: T1, Metabotropic glutamate receptor 3; experiment: Displacement of [3H]LY341495 from human recombinant mGluR3 in RGT cells; format: cell-based
Method in brief: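 Radioligand binding on membranes carrying recombinant human mGlu2 or mGlu3, displacing the antagonist [3H]LY341495. Ki was calculated from IC50 by the Cheng-Prusoff equation. Values are the mean of at least three separate experiments.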

Rattus norvegicus [26] = experiment: Inhibition of PCP-induced ambulations in Sprague-Dawley rat after oral administration; format: functional; method in brief: as §2
[27] = Plasma concentration in rat at 10 mg/kg, po after 24 hrs; format: ADME, organism-based; set-up: dose 10 mg/kg, route oral; method in brief: as §3
[28] = AUC (0-24h) in Fischer 344 rat at 10 mg/kg, iv; format: ADME, organism-based; set-up: time < 24 hr, dose 10 mg/kg, route intravenous; conditions: plasma; method in brief: as §4
Rattus norvegicus [29] = experiment: Plasma concentration in Fischer 344 rat at 10 mg/kg, po after 4 hrs; format: ADME, organism-based; set-up: dose 10 mg/kg, route oral; conditions: in vivo; method in brief: as §3
[30] = Oral bioavailability in Fischer 344 rat at 10 mg/kg, po; format: ADME, organism-based; conditions: in vivo; method in brief: as §4
[31] = Tmax in Fischer 344 rat at 10 mg/kg, po; format: ADME, organism-based; set-up: dose 10 mg/kg, route oral; conditions: Fischer 344, rat, in vivo; method in brief: as §4
Rattus norvegicus [32] = experiment: Impairment of rotarod performance in Sprague-Dawley rat at 3 mg/kg, po after 2 hrs; format: functional, organism-based; set-up: dose 3 mg/kg
Method in brief: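 Fasted Sprague-Dawley rats were trained on a rotorod at 4 rpm over four trials. Rats holding on for 60 s were retested 30 min before dosing, then given oral drug or vehicle. They were tested again 2 h later for up to 60 s. Read-out is mean seconds on the rod, n=8 per group.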

Chain of Metabotropic glutamate receptor 1 (Homo sapiens) (Q13255 19-1194 limits assumed): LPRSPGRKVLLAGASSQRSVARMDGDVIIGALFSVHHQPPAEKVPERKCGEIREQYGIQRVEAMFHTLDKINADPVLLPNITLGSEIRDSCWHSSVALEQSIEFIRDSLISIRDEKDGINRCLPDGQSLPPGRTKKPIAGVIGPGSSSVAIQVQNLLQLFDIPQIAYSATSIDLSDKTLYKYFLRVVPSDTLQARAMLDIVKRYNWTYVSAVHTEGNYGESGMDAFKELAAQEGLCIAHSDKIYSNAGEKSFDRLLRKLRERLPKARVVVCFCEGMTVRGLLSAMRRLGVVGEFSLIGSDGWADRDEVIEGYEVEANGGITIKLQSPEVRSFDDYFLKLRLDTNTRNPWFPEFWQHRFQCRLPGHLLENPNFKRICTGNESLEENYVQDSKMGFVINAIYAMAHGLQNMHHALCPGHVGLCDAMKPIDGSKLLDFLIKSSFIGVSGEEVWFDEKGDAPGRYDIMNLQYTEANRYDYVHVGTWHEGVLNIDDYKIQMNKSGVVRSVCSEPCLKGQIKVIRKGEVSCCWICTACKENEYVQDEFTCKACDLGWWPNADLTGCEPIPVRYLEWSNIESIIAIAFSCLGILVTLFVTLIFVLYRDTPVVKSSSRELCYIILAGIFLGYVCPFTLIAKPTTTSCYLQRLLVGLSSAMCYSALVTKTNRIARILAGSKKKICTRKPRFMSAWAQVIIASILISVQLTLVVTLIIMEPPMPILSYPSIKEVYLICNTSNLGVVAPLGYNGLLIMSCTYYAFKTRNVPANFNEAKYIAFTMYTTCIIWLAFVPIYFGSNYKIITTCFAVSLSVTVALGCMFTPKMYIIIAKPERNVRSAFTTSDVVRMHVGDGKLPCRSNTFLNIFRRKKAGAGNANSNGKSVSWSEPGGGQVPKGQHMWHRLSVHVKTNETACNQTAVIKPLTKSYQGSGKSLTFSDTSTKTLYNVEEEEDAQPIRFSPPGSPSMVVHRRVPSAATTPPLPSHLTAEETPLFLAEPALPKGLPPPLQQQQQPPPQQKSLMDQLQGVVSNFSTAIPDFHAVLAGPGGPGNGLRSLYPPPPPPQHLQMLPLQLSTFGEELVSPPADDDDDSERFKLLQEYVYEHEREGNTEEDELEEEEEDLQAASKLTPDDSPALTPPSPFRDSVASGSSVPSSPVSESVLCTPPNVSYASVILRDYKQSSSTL
Chain of Metabotropic glutamate receptor 5 (Homo sapiens) (P41594 21-1212 limits assumed): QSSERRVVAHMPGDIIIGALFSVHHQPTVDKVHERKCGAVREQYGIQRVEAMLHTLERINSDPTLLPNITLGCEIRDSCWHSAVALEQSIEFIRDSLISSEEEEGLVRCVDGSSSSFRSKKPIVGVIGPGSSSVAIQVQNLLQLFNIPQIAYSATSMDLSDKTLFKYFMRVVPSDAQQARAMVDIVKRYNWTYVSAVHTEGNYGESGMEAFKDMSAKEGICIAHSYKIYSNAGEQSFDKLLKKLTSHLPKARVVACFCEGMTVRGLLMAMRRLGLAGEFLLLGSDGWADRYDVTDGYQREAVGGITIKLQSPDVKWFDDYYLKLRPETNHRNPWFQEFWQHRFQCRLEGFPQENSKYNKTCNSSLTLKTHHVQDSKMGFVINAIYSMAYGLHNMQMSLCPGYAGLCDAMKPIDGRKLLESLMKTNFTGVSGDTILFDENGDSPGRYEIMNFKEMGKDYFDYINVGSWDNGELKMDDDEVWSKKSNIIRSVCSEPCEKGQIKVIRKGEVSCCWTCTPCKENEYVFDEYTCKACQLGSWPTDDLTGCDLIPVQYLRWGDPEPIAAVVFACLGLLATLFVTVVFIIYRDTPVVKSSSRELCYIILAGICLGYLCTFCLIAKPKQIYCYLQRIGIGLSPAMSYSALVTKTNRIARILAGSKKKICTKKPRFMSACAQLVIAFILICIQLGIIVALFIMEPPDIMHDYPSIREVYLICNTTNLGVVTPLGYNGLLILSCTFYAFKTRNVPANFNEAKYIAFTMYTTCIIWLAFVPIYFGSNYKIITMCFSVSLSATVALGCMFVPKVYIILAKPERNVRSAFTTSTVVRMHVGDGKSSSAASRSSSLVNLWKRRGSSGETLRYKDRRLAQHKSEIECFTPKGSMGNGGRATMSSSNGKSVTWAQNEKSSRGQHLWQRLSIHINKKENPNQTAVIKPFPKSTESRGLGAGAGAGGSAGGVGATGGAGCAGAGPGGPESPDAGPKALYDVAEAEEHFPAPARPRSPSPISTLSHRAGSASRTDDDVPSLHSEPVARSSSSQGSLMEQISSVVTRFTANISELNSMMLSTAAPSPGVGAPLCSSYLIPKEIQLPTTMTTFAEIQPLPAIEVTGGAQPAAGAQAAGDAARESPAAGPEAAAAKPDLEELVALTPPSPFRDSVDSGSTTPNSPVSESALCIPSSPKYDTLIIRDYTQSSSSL
Chain of Metabotropic glutamate receptor 7 (Homo sapiens) (Q14831 whole entry): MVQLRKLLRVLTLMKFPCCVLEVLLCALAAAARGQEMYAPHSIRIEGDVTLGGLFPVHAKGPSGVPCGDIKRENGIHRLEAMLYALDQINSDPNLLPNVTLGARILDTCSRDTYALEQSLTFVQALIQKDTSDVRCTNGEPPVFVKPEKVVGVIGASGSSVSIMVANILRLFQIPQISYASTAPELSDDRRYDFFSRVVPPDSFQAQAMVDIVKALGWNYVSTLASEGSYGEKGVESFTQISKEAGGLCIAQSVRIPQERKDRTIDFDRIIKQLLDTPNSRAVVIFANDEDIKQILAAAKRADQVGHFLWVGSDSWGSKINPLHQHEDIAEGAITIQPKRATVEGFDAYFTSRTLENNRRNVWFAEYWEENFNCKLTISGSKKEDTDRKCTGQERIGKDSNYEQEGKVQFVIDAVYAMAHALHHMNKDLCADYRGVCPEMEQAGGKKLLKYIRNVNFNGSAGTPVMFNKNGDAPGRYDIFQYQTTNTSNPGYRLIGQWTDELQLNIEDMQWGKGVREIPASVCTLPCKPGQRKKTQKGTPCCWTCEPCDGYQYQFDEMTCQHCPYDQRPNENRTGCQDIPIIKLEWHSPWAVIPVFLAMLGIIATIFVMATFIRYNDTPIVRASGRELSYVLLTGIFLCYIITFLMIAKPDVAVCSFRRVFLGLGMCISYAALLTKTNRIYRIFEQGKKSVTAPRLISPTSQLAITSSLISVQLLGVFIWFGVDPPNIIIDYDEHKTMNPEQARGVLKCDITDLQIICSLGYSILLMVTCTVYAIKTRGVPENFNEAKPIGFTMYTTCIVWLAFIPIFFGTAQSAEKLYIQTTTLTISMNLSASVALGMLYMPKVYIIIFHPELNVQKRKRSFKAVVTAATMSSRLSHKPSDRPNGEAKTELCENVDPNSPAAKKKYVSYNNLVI
Chain of Metabotropic glutamate receptor 4 (Homo sapiens) (Q14833 whole entry): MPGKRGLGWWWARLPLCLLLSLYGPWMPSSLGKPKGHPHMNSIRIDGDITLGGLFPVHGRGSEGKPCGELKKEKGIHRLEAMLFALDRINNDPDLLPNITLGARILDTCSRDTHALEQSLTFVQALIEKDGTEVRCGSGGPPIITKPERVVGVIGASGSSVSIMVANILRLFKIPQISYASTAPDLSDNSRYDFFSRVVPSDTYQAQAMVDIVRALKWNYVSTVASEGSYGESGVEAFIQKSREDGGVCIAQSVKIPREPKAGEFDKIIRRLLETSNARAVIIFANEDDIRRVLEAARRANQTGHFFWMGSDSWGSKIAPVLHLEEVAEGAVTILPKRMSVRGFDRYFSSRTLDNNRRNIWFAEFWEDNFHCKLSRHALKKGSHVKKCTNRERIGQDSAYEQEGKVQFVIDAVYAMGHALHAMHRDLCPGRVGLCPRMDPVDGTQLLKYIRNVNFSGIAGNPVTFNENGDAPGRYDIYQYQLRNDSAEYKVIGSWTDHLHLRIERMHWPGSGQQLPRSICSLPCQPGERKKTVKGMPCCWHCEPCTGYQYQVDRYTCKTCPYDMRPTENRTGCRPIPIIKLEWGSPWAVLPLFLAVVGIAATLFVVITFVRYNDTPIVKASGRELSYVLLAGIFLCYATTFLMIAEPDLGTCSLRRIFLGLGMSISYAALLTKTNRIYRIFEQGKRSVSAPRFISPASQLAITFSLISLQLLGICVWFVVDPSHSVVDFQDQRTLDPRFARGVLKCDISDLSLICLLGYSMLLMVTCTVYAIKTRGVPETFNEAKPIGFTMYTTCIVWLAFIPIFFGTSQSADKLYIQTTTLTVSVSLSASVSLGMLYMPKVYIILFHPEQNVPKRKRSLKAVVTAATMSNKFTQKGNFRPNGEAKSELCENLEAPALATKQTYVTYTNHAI
T1 sequence (Q14832 whole entry): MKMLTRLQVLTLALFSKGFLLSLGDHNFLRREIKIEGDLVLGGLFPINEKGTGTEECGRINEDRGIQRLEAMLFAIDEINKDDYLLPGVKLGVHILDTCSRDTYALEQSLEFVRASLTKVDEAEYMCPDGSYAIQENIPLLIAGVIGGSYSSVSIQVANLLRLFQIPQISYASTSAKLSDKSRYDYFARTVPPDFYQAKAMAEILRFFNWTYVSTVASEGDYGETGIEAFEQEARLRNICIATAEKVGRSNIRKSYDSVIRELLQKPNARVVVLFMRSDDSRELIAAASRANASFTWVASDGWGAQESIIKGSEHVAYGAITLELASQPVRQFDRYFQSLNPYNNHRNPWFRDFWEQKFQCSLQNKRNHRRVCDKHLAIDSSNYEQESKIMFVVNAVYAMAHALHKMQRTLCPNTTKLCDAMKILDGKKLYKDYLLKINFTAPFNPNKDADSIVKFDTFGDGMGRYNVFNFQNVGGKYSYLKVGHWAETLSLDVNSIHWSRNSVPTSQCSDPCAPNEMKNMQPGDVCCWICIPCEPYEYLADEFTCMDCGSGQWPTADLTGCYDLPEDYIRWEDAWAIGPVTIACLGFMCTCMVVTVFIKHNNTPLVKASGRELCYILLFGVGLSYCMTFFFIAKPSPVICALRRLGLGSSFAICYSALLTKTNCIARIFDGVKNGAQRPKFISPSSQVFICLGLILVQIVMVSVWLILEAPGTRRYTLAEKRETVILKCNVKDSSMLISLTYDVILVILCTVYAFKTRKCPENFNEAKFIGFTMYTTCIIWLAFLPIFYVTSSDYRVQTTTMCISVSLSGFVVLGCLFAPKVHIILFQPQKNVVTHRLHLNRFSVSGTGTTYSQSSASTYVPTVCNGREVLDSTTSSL

Compound: N[C@@]1(C(=O)O)CC[C@H]2[C@H](C(=O)O)[C@H]21
Activity [1]: inactive | Activity [2]: inactive | Activity [3]: inactive | Activity [4]: inactive | Activity [5]: inactive | Activity [6]: inactive | Activity [7]: inactive | Activity [8]: inactive

Compound: N[C@@]1(C(=O)O)CO[C@H]2[C@H](C(=O)O)[C@H]21
Activity [1]: inactive | Activity [2]: inactive | Activity [3]: inactive | Activity [4]: inactive | Activity [5]: inactive | Activity [6]: inactive | Activity [7]: inactive | Activity [8]: inactive

Compound: N[C@@]1(C(=O)O)CS[C@H]2[C@H](C(=O)O)[C@H]21
Activity [1]: inactive | Activity [2]: inactive | Activity [3]: inactive | Activity [4]: inactive | Activity [5]: inactive | Activity [6]: inactive | Activity [7]: inactive | Activity [8]: inactive

More lines, main results first:

Cp (Rattus norvegicus [10]): 311 ng/mL | Tmax [11]: 0 h | Cp (Rattus norvegicus [12]): 7495 ng/mL | EC50 [14]: 0.089 nM | EC50 [15]: 1.4 nM | Cp (Rattus norvegicus [16]): 2895 ng/mL | concentration at 8 h [17]: 202 ng/mL | Cp (Rattus norvegicus [18]): 699 ng/mL | AUC (Rattus norvegicus [19]): 13 µg·h/mL | Cmax (Rattus norvegicus [20]): 7.5 µg/mL | EC50 [21]: 3.07 µM | concentration at 16 h [22]: 34 ng/mL | Cmax (Rattus norvegicus [23]): 0.029 mg/mL | Cp (Rattus norvegicus [24]): 3244 ng/mL | Ki [25]: 0.17 nM | concentration at 24 h [27]: 3 ng/mL | AUC(0-t) at 24 h [28]: 13000 ng·h/mL | Cp (Rattus norvegicus [29]): 726 ng/mL | bioavailability [30]: 100% | Tmax [31]: 30 min
Compound: N[C@@]1(C(=O)O)C[S+]([O-])[C@H]2[C@H](C(=O)O)[C@H]21 (stereo in doubt; (+)-11) [listing 1 of 2 here]
Activity (Rattus norvegicus [9]): 98% | Activity (Rattus norvegicus [13]): 98% | ED50 (Rattus norvegicus [26]): 2.3 mg/kg

Activity [1]: inactive | Activity [2]: inactive | Activity [3]: inactive | Activity [4]: inactive | Activity [5]: inactive | Activity [6]: inactive | Activity [7]: inactive | Activity [8]: inactive
Compound: N[C@@]1(C(=O)O)C[S+]([O-])[C@H]2[C@H](C(=O)O)[C@H]21 (stereo in doubt; (+)-11) [listing 2 of 2 here]
Activity (Rattus norvegicus [32]): Active

Source: ChEMBL document CHEMBL1139833, “Synthesis and metabotropic glutamate receptor activity of S-oxidized variants of (-)-4-amino-2-thiabicyclo-[3.1.0]hexane-4,6-dicarboxylate: identification of potent, selective, and orally bioavailable agonists for mGlu2/3 receptors” (J Med Chem, 2007)
